Source: ChEMBL document CHEMBL4396947, “Synthesis and characterization of novel isoform-selective IP6K1 inhibitors” (Bioorg Med Chem Lett, 2019)
Converted amounts (≈) assume the structure as drawn.

Legend:
[1] = target: Casein kinase I isoform gamma-1 (Homo sapiens) (UniProt Q9HCP0); assay: Inhibition of recombinant human CK1gamma1 (25 to 355 residues) assessed as residual activity at 10 uM using KRRRALS(p)VAS as substrate incubated for 40 mins in presence of [gamma-33P]ATP at Km concentration by radiometric assay relative to control
[2] = target: T1, Inositol hexakisphosphate kinase 3 (Homo sapiens, UniProt Q96PC2); assay: Inhibition of IP6K3 (unknown origin) incubated for 120 mins using IP6 as substrate in presence of ATP by ADP-Glo reagent based luminescence assay
How it was run: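 Luminescent ADP-Glo Max format adapted for IP6K, with purified enzyme and ATP at 1 mM, which is consumed as the kinase reaction proceeds. IC50 taken from the resulting inhibition data.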

[3] = species: Homo sapiens; assay: Inhibition of recombinant full length human PI3K p110delta/p85alpha N253S mutant assessed as residual activity at 10 uM incubated for 40 mins in presence of [gamma-33P]ATP at Km concentration by radiometric assay relative to control
[4] = Half life in human microsomes at 1 uM in presence of NADPH; type: ADME, Microsome
[5] = system: Eukaryotic elongation factor 2 kinase (Homo sapiens), O00418 [H23R]; assay: Inhibition of recombinant human eEF2K H23R mutant (2 to end residues) assessed as residual activity at 10 uM using RKKFGESEKTKTK as substrate incubated for 40 mins in presence of [gamma-33P]ATP at Km concentration by radiometric assay relative to control
[6] = target: Protein kinase C theta type (Homo sapiens) (UniProt Q04759); assay: Inhibition of recombinant full length human PKCtheta assessed as residual activity at 10 uM using histone H1 as substrate incubated for 40 mins in presence of [gamma-33P]ATP at Km concentration by radiometric assay relative to control
[7] = target: Inositol hexakisphosphate kinase 1 (Homo sapiens, UniProt Q92551); assay: Inhibition of IP6K1 (unknown origin) in presence of ATP at Km concentration by Cheng-Prusoff equation analysis
How it was run: (§1)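 Purified IP6K isoforms run in the ADP-Glo Max kinase assay with 1 mM ATP. Measured IC50 values converted to Ki with the Cheng-Prusoff equation.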

[8] = system: Glycogen synthase kinase-3 beta (Homo sapiens), P49841 [UNDEFINED MUTATION]; assay: Inhibition of human recombinant GSK3beta H350L mutant (2 to end residues) assessed as residual activity at 10 uM using YRRAAVPPSPSLSR as substrate incubated for 40 mins in presence of [gamma-33P]ATP at Km concentration by radiometric assay relative to control
[9] = target: Inhibitor of nuclear factor kappa-B kinase subunit alpha (Homo sapiens) (UniProt O15111); assay: Inhibition of human full length recombinant IKKalpha assessed as residual activity at 10 uM using peptide as substrate incubated for 40 mins in presence of [gamma-33P]ATP at Km concentration by radiometric assay relative to control
[10] = target: Mitogen-activated protein kinase kinase kinase 7 (Homo sapiens) (UniProt O43318); assay: Inhibition of recombinant human TAK1 (1 to 303 residues) assessed as residual activity at 10 uM using casein as substrate incubated for 40 mins in presence of [gamma-33P]ATP at Km concentration by radiometric assay relative to control
[11] = species: Homo sapiens; assay: Inhibition of recombinant full length human PI3K p120gamma R459Q mutant assessed as residual activity at 10 uM using phosphatidylinositol-4,5 bisphosphate as substrate incubated for 40 mins in presence of [gamma-33P]ATP at Km concentration by radiometric assay relative to control
[12] = Solubility of compound in pH 7.4 PBS at 100 ug/ml incubated for 2 hrs by LC-MS/MS analysis; type: physicochemical; conditions: buffer, pH 7.4, 2 h
[13] = target: Calcium/calmodulin-dependent protein kinase type 1 (Homo sapiens) (UniProt Q14012); assay: Inhibition of human full length recombinant CAMKI assessed as residual activity at 10 uM using KKLRRTLSFAEPG as substrate incubated for 40 mins in presence of [gamma-33P]ATP at Km concentration by radiometric assay relative to control
[14] = target: CDK2/Cyclin A2 (Homo sapiens) (UniProt P24941+P20248); assay: Inhibition of human full length recombinant CDK2/cyclinA assessed as residual activity at 10 uM using Histone H1 as substrate incubated for 40 mins in presence of [gamma-33P]ATP at Km concentration by radiometric assay relative to control; type: protein-complex assay
[15] = target: Serine/threonine-protein kinase mTOR (Homo sapiens) (UniProt P42345); assay: Inhibition of full length recombinant human mTOR assessed as residual activity at 10 uM incubated for 40 mins in presence of [gamma-33P]ATP at Km concentration by radiometric assay relative to control
[16] = target: T1, Inositol hexakisphosphate kinase 3; assay: Inhibition of IP6K3 (unknown origin) in presence of ATP at Km concentration by Cheng-Prusoff equation analysis; how it was run: as §1
[17] = target: 5'-AMP-activated protein kinase catalytic subunit alpha-1 (Homo sapiens) (UniProt Q13131); assay: Inhibition of human full length recombinant AMPKalpha1 assessed as residual activity at 10 uM using AMARAASAAALAR as substrate incubated for 40 mins in presence of [gamma-33P]ATP at Km concentration by radiometric assay relative to control
[18] = target: Tyrosine-protein kinase Fyn (Homo sapiens) (UniProt P06241); assay: Inhibition of human full length recombinant FYN assessed as residual activity at 10 uM using KVEKIGEGTYGVV as substrate incubated for 40 mins in presence of [gamma-33P]ATP at Km concentration by radiometric assay relative to control
[19] = target: Tyrosine-protein kinase ABL1 (Homo sapiens) (UniProt P00519); assay: Inhibition of human recombinant ABL (27 to end residues) assessed as residual activity at 10 uM using EAIYAAPFAKKK as substrate incubated for 40 mins in presence of [gamma-33P]ATP at Km concentration by radiometric assay relative to control
[20] = target: Ribosomal protein S6 kinase alpha-1 (Homo sapiens) (UniProt Q15418); assay: Inhibition of recombinant full length human RSK1 assessed as residual activity at 10 uM using KKKNRTLSVA as substrate incubated for 40 mins in presence of [gamma-33P]ATP at Km concentration by radiometric assay relative to control
[21] = system: RAF proto-oncogene serine/threonine-protein kinase (Homo sapiens), P04049 [Y340D,Y341D]; assay: Inhibition of recombinant human c-RAF Y340D/Y341D double mutant (360 to end residues) assessed as residual activity at 10 uM using inactive MEK1 as substrate incubated for 40 mins in presence of [gamma-33P]ATP at Km concentration by radiometric assay relative to control
[22] = target: cGMP-dependent protein kinase 1 (Homo sapiens) (UniProt Q13976); assay: Inhibition of recombinant full length human PKG1alpha assessed as residual activity at 10 uM using RRRLSFAEPG as substrate incubated for 40 mins in presence of [gamma-33P]ATP at Km concentration by radiometric assay relative to control

T1 sequence (Q96PC2 whole entry): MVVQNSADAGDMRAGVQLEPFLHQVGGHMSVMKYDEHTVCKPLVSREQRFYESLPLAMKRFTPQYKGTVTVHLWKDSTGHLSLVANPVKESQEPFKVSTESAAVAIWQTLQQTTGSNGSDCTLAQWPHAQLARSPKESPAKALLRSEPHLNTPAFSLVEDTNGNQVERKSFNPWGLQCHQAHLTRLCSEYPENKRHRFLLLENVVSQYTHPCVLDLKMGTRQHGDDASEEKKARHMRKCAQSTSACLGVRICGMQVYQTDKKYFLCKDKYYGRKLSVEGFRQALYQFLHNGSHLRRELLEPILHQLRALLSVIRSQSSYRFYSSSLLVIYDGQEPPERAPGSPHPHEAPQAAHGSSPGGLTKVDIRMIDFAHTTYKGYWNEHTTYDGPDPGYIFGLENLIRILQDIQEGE
Eukaryotic elongation factor 2 kinase (Homo sapiens), O00418 [H23R], sequence (O00418 whole entry H23R): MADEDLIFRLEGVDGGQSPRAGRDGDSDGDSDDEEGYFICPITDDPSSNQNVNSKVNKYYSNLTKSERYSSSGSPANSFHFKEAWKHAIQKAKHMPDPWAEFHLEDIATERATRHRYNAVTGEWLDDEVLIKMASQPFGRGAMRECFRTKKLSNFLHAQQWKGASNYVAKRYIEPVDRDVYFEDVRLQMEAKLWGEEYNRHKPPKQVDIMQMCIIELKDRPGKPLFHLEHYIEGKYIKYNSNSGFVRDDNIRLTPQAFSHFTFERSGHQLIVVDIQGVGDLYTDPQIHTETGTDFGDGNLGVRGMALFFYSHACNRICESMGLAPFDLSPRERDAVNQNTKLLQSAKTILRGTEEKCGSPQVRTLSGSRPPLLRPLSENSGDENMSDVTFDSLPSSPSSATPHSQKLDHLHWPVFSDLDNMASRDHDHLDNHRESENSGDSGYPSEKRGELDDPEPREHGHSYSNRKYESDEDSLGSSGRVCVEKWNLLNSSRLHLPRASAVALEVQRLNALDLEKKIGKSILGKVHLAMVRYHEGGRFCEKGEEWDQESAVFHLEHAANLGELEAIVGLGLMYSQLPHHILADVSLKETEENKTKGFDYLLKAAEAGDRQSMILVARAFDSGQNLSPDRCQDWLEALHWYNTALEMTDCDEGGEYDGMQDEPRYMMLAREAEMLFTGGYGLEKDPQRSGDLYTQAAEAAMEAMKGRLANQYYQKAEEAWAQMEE
Glycogen synthase kinase-3 beta (Homo sapiens), P49841 [UNDEFINED MUTATION], sequence (P49841 whole entry, looked up, stated change not applied): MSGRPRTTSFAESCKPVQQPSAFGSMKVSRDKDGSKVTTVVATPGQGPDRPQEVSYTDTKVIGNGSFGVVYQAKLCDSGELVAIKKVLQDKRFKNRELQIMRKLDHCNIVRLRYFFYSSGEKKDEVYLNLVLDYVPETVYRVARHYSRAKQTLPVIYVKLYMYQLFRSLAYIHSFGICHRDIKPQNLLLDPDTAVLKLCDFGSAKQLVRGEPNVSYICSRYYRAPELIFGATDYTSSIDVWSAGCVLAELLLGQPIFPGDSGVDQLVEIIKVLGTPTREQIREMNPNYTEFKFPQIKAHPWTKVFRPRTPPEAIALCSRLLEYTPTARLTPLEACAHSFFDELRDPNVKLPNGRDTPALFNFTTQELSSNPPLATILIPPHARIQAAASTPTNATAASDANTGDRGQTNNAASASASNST
Mitogen-activated protein kinase kinase kinase 7 (Homo sapiens), sequence (O43318 whole entry, the tested form may be a part): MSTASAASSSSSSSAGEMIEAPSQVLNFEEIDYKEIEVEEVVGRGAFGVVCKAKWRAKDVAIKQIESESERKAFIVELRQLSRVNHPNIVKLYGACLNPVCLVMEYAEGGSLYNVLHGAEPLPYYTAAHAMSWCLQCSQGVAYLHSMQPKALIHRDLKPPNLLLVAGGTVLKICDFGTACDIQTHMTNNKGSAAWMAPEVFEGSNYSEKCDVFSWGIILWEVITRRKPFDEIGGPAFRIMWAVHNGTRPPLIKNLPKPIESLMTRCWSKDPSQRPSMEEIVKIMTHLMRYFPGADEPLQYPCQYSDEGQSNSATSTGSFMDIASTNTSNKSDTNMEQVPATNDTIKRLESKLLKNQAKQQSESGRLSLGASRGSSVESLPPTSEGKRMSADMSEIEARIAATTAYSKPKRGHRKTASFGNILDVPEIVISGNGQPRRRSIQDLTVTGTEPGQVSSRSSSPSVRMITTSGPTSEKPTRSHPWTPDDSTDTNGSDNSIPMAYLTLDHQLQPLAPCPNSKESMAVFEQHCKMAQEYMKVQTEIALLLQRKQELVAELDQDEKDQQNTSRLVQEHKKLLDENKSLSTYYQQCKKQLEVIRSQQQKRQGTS
Tyrosine-protein kinase Fyn (Homo sapiens), sequence (P06241 2-537 limits assumed): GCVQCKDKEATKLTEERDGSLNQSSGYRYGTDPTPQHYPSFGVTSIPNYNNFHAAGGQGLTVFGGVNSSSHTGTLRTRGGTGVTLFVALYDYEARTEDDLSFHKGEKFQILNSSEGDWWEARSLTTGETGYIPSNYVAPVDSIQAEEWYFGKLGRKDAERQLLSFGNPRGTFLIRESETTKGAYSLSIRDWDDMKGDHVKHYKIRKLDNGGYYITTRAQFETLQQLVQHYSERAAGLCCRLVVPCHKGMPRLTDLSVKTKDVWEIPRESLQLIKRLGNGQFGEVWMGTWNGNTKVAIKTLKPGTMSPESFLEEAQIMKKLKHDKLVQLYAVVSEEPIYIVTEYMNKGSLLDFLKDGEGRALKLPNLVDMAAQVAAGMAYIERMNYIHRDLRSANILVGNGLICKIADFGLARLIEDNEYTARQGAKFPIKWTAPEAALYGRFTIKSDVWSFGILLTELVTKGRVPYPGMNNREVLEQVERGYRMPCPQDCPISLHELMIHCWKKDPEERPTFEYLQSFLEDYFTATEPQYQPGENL
Casein kinase I isoform gamma-1 (Homo sapiens), sequence (Q9HCP0 whole entry, looked up, the tested form may be a part, canonical isoform): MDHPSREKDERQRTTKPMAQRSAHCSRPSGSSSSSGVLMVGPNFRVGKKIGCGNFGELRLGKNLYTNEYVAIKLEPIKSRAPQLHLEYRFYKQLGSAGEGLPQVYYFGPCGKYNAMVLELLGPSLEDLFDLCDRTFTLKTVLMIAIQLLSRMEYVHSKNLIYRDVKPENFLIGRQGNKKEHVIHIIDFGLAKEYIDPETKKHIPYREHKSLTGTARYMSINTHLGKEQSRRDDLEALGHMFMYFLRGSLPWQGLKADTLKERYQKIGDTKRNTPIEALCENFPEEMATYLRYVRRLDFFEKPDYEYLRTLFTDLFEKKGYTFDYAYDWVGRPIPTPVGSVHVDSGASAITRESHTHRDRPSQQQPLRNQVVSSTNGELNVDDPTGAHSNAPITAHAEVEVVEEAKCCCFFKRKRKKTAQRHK
5'-AMP-activated protein kinase catalytic subunit alpha-1 (Homo sapiens), sequence (Q13131 whole entry, looked up): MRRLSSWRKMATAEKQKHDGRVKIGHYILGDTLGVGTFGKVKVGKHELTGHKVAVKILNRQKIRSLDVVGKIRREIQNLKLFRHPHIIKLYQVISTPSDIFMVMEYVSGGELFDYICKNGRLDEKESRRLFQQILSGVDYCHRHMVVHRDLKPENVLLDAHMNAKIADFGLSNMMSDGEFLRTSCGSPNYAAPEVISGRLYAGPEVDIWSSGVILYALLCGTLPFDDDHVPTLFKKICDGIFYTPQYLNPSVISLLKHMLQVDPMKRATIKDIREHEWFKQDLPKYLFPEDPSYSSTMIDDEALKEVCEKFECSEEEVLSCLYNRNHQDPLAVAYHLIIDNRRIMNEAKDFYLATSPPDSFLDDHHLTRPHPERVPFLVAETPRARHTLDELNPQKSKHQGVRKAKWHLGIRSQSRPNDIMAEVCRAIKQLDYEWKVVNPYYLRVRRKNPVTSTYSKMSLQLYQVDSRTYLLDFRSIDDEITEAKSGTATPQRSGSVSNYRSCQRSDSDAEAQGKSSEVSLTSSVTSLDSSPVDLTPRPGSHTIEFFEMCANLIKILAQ
Inhibitor of nuclear factor kappa-B kinase subunit alpha (Homo sapiens), sequence (O15111 whole entry, the tested form may be a part): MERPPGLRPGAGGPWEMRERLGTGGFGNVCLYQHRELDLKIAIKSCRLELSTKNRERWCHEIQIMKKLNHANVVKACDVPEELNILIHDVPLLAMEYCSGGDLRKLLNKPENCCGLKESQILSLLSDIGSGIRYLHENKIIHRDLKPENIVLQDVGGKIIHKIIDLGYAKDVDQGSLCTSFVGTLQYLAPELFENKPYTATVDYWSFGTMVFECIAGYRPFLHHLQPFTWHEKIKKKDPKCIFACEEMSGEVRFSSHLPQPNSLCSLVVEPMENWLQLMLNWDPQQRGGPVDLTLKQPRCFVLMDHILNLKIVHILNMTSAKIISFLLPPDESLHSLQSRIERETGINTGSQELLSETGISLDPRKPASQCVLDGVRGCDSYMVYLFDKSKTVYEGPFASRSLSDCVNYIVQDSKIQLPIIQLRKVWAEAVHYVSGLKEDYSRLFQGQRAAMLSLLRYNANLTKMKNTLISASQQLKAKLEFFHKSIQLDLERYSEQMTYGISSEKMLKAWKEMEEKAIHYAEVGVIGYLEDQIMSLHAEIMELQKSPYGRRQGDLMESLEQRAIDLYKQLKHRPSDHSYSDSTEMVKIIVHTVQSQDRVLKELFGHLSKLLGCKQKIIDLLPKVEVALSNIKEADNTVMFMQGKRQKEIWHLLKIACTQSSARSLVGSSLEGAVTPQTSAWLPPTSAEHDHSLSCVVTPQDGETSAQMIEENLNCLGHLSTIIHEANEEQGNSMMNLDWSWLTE
Calcium/calmodulin-dependent protein kinase type 1 (Homo sapiens), sequence (Q14012 whole entry, looked up): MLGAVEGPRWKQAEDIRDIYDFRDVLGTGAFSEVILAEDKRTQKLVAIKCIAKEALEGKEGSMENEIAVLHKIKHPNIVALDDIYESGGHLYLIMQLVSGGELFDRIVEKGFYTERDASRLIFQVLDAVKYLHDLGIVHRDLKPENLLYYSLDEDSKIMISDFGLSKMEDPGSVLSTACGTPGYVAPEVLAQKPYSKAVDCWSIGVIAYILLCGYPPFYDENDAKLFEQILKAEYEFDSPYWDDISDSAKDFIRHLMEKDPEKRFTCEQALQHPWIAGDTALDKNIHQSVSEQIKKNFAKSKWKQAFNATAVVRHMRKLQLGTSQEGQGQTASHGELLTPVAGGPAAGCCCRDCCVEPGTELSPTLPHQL

## COc1ccc2c(CCNc3nc(NCc4ccc(=O)[nH]c4)c4nc[nH]c4n3)c[nH]c2c1
[1]
  Activity: 6%
[2]
  IC50: 15 µM
[3]
  Activity: 95%
[4]
  t1/2: 42 min
[5]
  Activity: 46%
[6]
  Activity: 87%
[7]
  Ki: 0.2 µM
[8]
  Activity: 63%
[9]
  Activity: 109%
[10]
  Activity: 66%
[11]
  Activity: 94%
[12]
  solubility: 0.051 mg/mL (≈ 118 µM)
[13]
  Activity: 77%
[14]
  Activity: 90%
[15]
  Activity: 85%
[16]
  Ki: 9.62 µM
[17]
  Activity: 97%
[18]
  Activity: 84%
[19]
  Activity: 90%
[20]
  Activity: 45%
[21]
  Activity: -3%
[22]
  Activity: 97%
